# Compound activity: PubChem, several laboratories
# CHT allo act: CHT positive allosteric modulators, primary screen, cell-based, membrane potential dye, choline EC20. CHT-expressing cells; stronger effect = higher value; LV-AA mutant CHT in HEK293 cells. B-score at 10 µM. actives 0.49% (n = 310,000). AID 488977, 2010;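 active means initial fluorescence not abnormally high and integrated response B-score, plate-corrected, over 3 SD above library mean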
# Target sequence (Q9GZV3 whole entry, looked up): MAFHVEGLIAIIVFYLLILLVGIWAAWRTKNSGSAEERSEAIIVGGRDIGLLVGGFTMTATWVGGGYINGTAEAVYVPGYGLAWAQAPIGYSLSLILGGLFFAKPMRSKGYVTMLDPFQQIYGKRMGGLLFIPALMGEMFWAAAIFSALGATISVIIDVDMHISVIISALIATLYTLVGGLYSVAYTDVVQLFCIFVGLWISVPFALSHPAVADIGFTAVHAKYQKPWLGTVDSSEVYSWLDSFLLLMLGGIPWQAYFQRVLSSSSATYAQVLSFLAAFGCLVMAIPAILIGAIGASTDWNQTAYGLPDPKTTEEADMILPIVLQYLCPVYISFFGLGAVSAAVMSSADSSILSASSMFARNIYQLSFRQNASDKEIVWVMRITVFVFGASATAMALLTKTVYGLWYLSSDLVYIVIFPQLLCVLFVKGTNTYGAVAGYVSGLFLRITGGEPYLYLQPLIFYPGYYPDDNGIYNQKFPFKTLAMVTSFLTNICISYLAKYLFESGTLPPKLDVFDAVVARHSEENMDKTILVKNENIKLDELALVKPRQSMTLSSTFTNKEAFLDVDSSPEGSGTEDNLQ
# CHT inh: inhibitors of human choline transporter CHT; CHT-expressing cells, membrane potential dye, choline response; stronger effect = lower value; B-score at 10 µM; AID 488975, 2010; High affinity choline transporter 1 (Homo sapiens), Q9GZV3; actives 0.86% (n = 310,000);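 active means B-score over 3 SD under the library average, and starting fluorescence ratio not unusually high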;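 further: choline stimulus applied at its EC90 after an EC20 pre-addition; B-score computed on integrated fluorescence ratio after choline addition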
# Rad51 HR inh: human RAD51 strand exchange inhibitors, primary screen, biochemical, fluorescence; actives 0.085% (n = 200,000); inhibition, % at 10 µM; hRad51 DNA strand exchange, fluorescence dequenching; AID 1385, 2008; DNA repair protein RAD51 homolog 1 (Homo sapiens), Q06609;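 active means inhibition above 40% at the single screening dose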
#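 Material: Human Rad51 nucleoprotein filaments preassembled on unlabelled ssDNA | Also added: Labelled 47-mer dsDNA for strand exchange | Dosing: Single dose, 10 µM final compound | Schedule: 30-min compound preincubation and 15-min exchange, both room temperature | Technique: Fluorescence dequenching at 485/520 nm | Measure: Percent inhibition relative to plate controls and blanks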
# KCC2 mod: KCC2 cotransporter modulators, thallium flux, primary screen, cell-based, HEK293 KCC2, FluoZin-2 fluorescence, MLSMR; actives 2.2% (n = 190,000); B-score of Tl+ flux slope (higher = more flux/activation; lower = inhibition) at 10 µM; AID 1456, 2008; KCC2 cells, thallium flux FluoZin-2 fluorescence;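 active means thallium flux slope and its plate-corrected score both differing from the plate sample mean at a set confidence after two filtering rounds, in either direction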;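 further: slope of fluorescence scaled to starting intensity during 10 to 20 s after thallium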
# CHT activ conf: CHT activators, confirmation, cell-based, membrane potential dye, duplicate. shares compounds with CHT allo act. CHT-expressing cells, membrane potential dye fluorescence (FDSS); % of choline EC20–EC90 response window; HEK293 expressing CHT LV-AA mutant; choline added at its EC20. activation, % at 10 µM. actives 91% (n = 2,500). AID 504833, 2011;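 active means primary screen active, with duplicate mean activation above negative control mean plus 3 SD, cut at about 11% in these data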
# HEK293 MP dye: membrane potential response in parental HEK293 cells, counter-screen for CHT activator project, cell-based, membrane potential dye; shares compounds with CHT allo act; membrane potential dye fluorescence (FDSS); measured after EC20 choline addition; ratio readout change at 10 µM, hits read low; actives 62% (n = 2,500); AID 623908, 2012;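 active means duplicate-averaged ratio beyond 3 SD from buffer wells, up or down, though filed actives are nearly all decreases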
# Hits are given with their value; 0 = inactive; - = not tested or not shown. Sampled rows, rich in hits. Any-hit rate of the full collection: about 2.6%.
SMILES,CHT allo act,CHT inh,Rad51 HR inh,KCC2 mod,CHT activ conf,HEK293 MP dye
Cc1ccc(S(=O)(=O)Nc2ccccc2-c2ccccc2NS(=O)(=O)c2ccc(C)cc2)cc1,0,0,0,-,-,-
CSC(=NCCCN1CCOCC1)NS(=O)(=O)c1cccs1,0,0,0,0,-,-
CCCCCCSc1ccc([C@H]2N[C@@](CC(C)C)(C(=O)OC)[C@H]3C(=O)N(C)C(=O)[C@@H]23)cc1OC,7.2,0,-,-,18.1,0
O=C(COc1ccccc1)NCC(c1ccco1)N1CCN(c2ccccc2)CC1 (stereo unspecified),8,0,-,-,45,0
O=C1C(Cc2ccccc2)Nc2ncnc(N3CCc4ccccc4C3)c2N1Cc1ccc(Br)cc1 (stereo unspecified),0,0,-,-,-,-
CCOC(=O)Cn1c(=NC(=O)c2ccc([N+](=O)[O-])s2)sc2ccccc21,0,0,0,0,-,-
Nc1nc(N2CCN(c3ccc(F)cc3)CC2)n[nH]1,0,0,0,0,-,-
CN(C)c1ccc(Nc2nc(N)c3ccccc3n2)cc1,7.4,0,-,-,49,-75
CCn1cc(C(=O)OCC(=O)N(C)C2CCS(=O)(=O)C2)c(=O)c2ccc(C)nc21 (stereo unspecified),8.6,0,0,0,54,-62
Cc1cc(NC(=O)c2ccc3c(c2)C(=O)N(Cc2cccnc2)C3=O)no1,0,0,0,0,26,-27
Cn1cc(C(=O)Nc2ccc(Cl)c(Cl)c2)cn1,0,0,-,-,-,-
CCn1cc(S(=O)(=O)c2ccc(C)cc2)c(=O)c2cc(F)c(N3CCN(C)CC3)cc21,0,0,-,-,49,-49
COc1ccc2c(c1)sc(N)[n+]2Cc1cc(C)cc2cccnc12,9.6,0,0,0,54,-38
CCCn1nc2cc(C(=O)NC3CCCc4ccccc43)ccc2c1OCC (stereo unspecified),0,0,0,0,-,-
COc1cc(C(C(=O)NCc2ccccc2)N(Cc2ccco2)C(=O)c2cnccn2)cc(OC)c1OC (stereo unspecified),0,0,0,0,-,-
O=c1[nH]cnc2sc3c(c12)CCN(Cc1ccccc1)C3,0,0,0,0,-,-
N=c1c2c3c(sc2nc2n1CCC2)CCCC3,0,0,0,0,48,-40
O=C(COC(=O)c1cc([N+](=O)[O-])ccc1N1CCOCC1)Nc1ccc(Cl)cn1,6.8,0,-,-,20,0
CN1CCN(c2nc(N3CCN(CCO)CC3)nc3ccccc23)CC1,11,0,0,0,37,-102
CCOc1ccc(N=Nc2c(=O)[nH]n3c(C)cc(C)nc23)cc1,0,0,0,0,42,-49
Cc1ccc(C(=O)NC(=S)Nc2ccc(S(=O)(=O)N(C)c3ccccc3)cc2)cc1,0,0,0,0,-,-
CN(C)c1nc(Nc2ccccc2)nc(N(C)C)n1,0,0,0,-,-,-
CCCOc1ccc(N2C(=O)CC(N(Cc3ccco3)C(=O)CCC(=O)O)C2=O)cc1 (stereo unspecified),0,0,0,0,-,-
COc1ccc(-c2noc(CSc3nc4ccccc4c(=O)n3-c3ccccc3)n2)cc1OC,0,0,0,0,14,0
CN1CCc2c(C#N)c(N3CCCCC3)nc(N3CCOCC3)c2C1,6.98,0,0,0,42.8,-53.1
CCC1CCCCN1S(=O)(=O)c1ccc(NC(=O)c2ccncc2)cc1 (stereo unspecified),0,0,-,-,-,-
CCn1cc(C(=O)OCC(=O)N2C(C)CCCC2C)c(=O)c2ccc(C)nc21 (stereo unspecified),0,0,0,0,39,-29
COc1cc2c(C#N)c(N3CCOCC3)nc(N)c2c(N)n1,0,0,0,0,-,-
CCCc1nnc(NC(=O)CCC(=O)N2CCC(C)CC2)s1,0,0,-,-,-,-
O=S(=O)(c1ccc(F)cc1)N1CCn2c(nc3ccccc32)C1,0,0,0,-,-,-
